Experimental findings from ChEMBL document CHEMBL1155935, “Epoxydons and a pyrone from the marine-derived fungus Nigrospora sp. PSU-F5” (2008) are described below.

Structures are written as SMILES. Values after ≈ are worked out from the molar mass of the structure shown. Active and inactive are the calls of the source. The rule behind the calls is not given here. Where only a bound is given, the exact number is not on record here.

Assay [1] has as its system Staphylococcus aureus. Put plainly: Antimicrobial activity against Staphylococcus aureus. The format is functional. The gist of the method: (§1)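 Agar microdilution MIC. Compounds in DMSO, serially 2-fold diluted and mixed 1:100 into melted Mueller-Hinton agar, giving final concentrations of 0.03–128 µg/mL. Strains were S. aureus ATCC 25923 and MRSA SK1. Inocula were spotted onto the agar and incubated at 35 °C for 18 h. MIC was the lowest concentration preventing visible growth. Vancomycin was the positive control; DMSO agar was the growth control.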

Assay [2] deals with Staphylococcus aureus. Put plainly: Antimicrobial activity against methicillin-resistant Staphylococcus aureus. The format is functional. Summed up:
as §1

With `O=C(O[C@H]1C(=O)C(CO)=C[C@@H](O)[C@@H]1O)c1cccc(O)c1`, the result in the assay on Staphylococcus aureus [1] and in the assay on Staphylococcus aureus [2] was inactive.
As to `CC1=CC(=O)CC(C)(C)[C@@]1(O)/C=C/C(C)=C\C(=O)O`, the outcome in the assay with Staphylococcus aureus [1] and with Staphylococcus aureus [2] was inactive.
On to `COc1cc(/C(C)=C/CO)oc(=O)c1`, for which the outcome in the assay on Staphylococcus aureus [1] and in the assay with Staphylococcus aureus [2] was inactive.
One may read the MIC as the least concentration at which growth counts as inhibited. Low readings indicate a more susceptible organism, high ones a less susceptible organism. On to `CC1=CC(=O)CC(C)(C)[C@@]1(O)/C=C/C(C)=C\C(=O)O[C@H]1C(=O)C(CO)=C[C@@H](O)[C@@H]1O` [NIGROSPOXYDON A], for which the MIC is 64 µg/mL (≈ 152 µM) with Staphylococcus aureus [1] and > 128 µg/mL with Staphylococcus aureus [2].
As for `CC1=CC(=O)CC(C)(C)[C@H]1/C=C/C(C)=C\C(=O)O`, the result in the assay on Staphylococcus aureus [1] and in the assay on Staphylococcus aureus [2] was inactive.
`O=C1C(CO)=C[C@@H](O)[C@H]2O[C@@H]12` [EPOXYDON]: the MIC against Staphylococcus aureus [1] and against Staphylococcus aureus [2] was 128 µg/mL (≈ 820 µM) in each case.
`C/C=C(\C)c1cc(OC)cc(=O)o1`: the outcome with Staphylococcus aureus [1] and in the assay on Staphylococcus aureus [2] was inactive.
As to `COC(=O)C(Cc1ccccc1)OC(CC(C)C)C(=O)O[C@H]1C(=O)C(CO)=C[C@@H](O)[C@@H]1O` (stereo partly specified), the outcome in the assay with Staphylococcus aureus [1] and in the assay on Staphylococcus aureus [2] was inactive.
